Results from publication PMC8572679 (Journal of Pharmaceutical Analysis, 2020).

How the values were obtained:
[1] = system: CYP51; assay: Activity of CYP51 in four standard bacterial strains; format: cell-based, E. faecalis, S. epidermidis, E. cloacae, and E. faecium
Method in brief: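 The four strains were resuscitated, plate-counted and diluted to equal density. 100 μL culture went into 0.9 mL sterile anaerobic medium, N₂-flushed, sealed and held at 37 °C. Groups were methanol control, 10 μL of 50 mg/mL BBR, or BBR plus 3.5 μg/mL voriconazole. After 48 and 72 h, cells were sonicated and CYP51 activity was measured by sterol 14α-demethylase ELISA kit.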

[2] = target: CYP51 enzyme lysate (Saccharomyces cerevisiae, UniProt P10614); assay: Enzymatic reaction in recombinant CYP51 enzyme lysate; format: biochemical, Saccharomyces cerevisiae S288C; conditions: NADPH 0.5 mM, 0-4 h
[3] = cited from earlier work
[4] = Pharmacokinetics of BBR, M1 and M2 in vivo after single oral administration; conditions: ICR mice; for AUC(0-t) / AUC(0-inf) / Cmax / MRT last / MRT inf / half-life: ICR, mouse, plasma, po, 200 mg/kg, two-compartment model, mean ± SD; for AUC(0-t): AUC(0–24 h); for AUC(0-t) / AUC(0-inf) / Cmax / MRT last / MRT inf: BBR in plasma; for MRT last: MRT(0–24 h); for MRT inf: MRT(0−∞); for half-life: t1/2, BBR in plasma; for level in plasma (below the lower limit of quantitation): any of the time points
Method in brief: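 Male ICR mice, fasted 12 h, got a single oral dose of BBR 200 mg/kg + voriconazole 30 mg/kg, with food allowed after 3 h. Retrobulbar blood was drawn into heparinised tubes at 0.17–24 h (11 times) and stored at −20 °C. 100 μL plasma was precipitated with 300 μL methanol containing internal standard. BBR, M1 and M2 were measured by LC-MS/MS, with a curve of 1–1000 ng/mL and a lower limit of quantitation of 1 ng/mL.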

[5] = system: gut microbiota; assay: 16S rRNA analysis of the feces of ICR mice after oral administration; format: in vivo
[6] = system: E. faecalis, S. epidermidis, E. cloacae, and E. faecium; assay: Metabolism of BBR in the four standard bacterial strains; format: in vitro ADME; conditions: BBR 50 mg/mL + voriconazole 3.5 μg/mL, 72 h
Method in brief: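 Plate-counted strains, equalised in density, were put in anaerobic medium (100 μL culture + 0.9 mL), N₂-flushed, sealed and preincubated 1 h at 37 °C. Each got 10 μL BBR (50 mg/mL solution) ± voriconazole (3.5 μg/mL solution) or methanol control and was incubated 48 and 72 h. It was quenched with 1 mL methanol containing internal standard and centrifuged. BBR, M1 and M2 were measured by LC-MS/MS (curve 1–1000 ng/mL) and % BBR metabolism calculated.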

[7] = system: mice gut microbiota; assay: Metabolism of BBR by the mice gut microbiota in vitro; format: in vitro ADME; conditions: BBR 50 mg/mL + voriconazole 3.5 μg/mL vs BBR group
Method in brief: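 Mouse colon contents were homogenised anaerobically, 1 g in 20 mL autoclaved anaerobic medium, and preincubated 60 min at 37 °C under N₂. 1 mL culture received 10 μL methanol solution (BBR 50 mg/mL + voriconazole 3.5 μg/mL, BBR alone, or methanol control), was sealed and incubated at 37 °C for 12–72 h. It was quenched with methanol, centrifuged, diluted 50-fold and precipitated with methanol plus internal standard. BBR, M1 and M2 were measured by LC-MS/MS (ESI+), curve 1–1000 ng/mL.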

[8] = system: mouse intestinal microsomes; assay: Metabolism of BBR in mouse intestinal microsomes in vitro; format: in vitro ADME; conditions: BBR 50 mg/mL + voriconazole 3.5 μg/mL
[9] = oral BBR 200 mg/kg + voriconazole 30 mg/kg
[10] = feces 24 h after oral BBR, vs control group, P < 0.05

CYP51 enzyme lysate, sequence (P10614 2-530): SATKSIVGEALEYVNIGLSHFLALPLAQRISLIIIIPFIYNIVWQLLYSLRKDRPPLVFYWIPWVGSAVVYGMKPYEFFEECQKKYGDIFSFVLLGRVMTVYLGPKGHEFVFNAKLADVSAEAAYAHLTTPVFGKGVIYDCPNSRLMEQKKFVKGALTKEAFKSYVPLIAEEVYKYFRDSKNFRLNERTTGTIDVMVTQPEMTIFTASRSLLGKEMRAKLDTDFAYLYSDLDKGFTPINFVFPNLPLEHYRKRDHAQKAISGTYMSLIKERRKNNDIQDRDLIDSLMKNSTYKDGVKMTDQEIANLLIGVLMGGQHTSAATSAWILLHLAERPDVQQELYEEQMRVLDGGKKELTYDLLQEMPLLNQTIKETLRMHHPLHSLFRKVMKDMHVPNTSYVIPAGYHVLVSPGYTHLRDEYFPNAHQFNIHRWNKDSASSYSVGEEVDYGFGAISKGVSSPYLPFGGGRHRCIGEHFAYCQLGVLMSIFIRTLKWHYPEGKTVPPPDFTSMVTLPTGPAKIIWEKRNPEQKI

## COc1ccc2cc3[n+](cc2c1OC)CCc1cc2c(cc1-3)OCO2 [BBR, Berberine]
[1]; four strains incubated with 50 mg/mL BBR for 72 h
  activity of CYP51 compared with that in the strains alone: not significantly different
[2]; BBR 10 μg/mL, CYP51 enzyme lysate compared with the control
  production ratios of M1 and M2: significantly increased
[3]
  share of BBR that could enter the blood (absorption rate): less than 10%
[4]; [9]
  AUC(0-t): 299 ± 56.4 ng·h/mL
  AUC(0-inf): 388 ± 103 ng·h/mL
  Cmax: 64.5 ± 20.1 ng/mL
  MRT last: 6.5 ± 1.4 h
  MRT inf: 10.4 ± 2.32 h
  half-life: 9.91 ± 5.26 h
[4]; oral BBR 200 mg/kg
  AUC(0-t): 272 ± 68.4 ng·h/mL
  AUC(0-inf): 334 ± 79.3 ng·h/mL
  Cmax: 44.3 ± 10.4 ng/mL
  MRT last: 7.39 ± 1.71 h
  MRT inf: 12.7 ± 5.85 h
  half-life: 8.44 ± 5.55 h
[5]; after oral BBR, vs control group, P < 0.05 (Fig. S2)
  abundance of Porphyromonadaceae (family level): significant increase
[5]; [10]
  abundance of the genus Parabacteroides: significant increase
  abundances of five genera (Tyzzerella 3, Rikenellaceae RC9 gut group, Roseburia, Tyzzerella, Ruminococcus 1): significant decrease

## CC(C)=CCC[C@@H](C)[C@H]1CC[C@@]2(C)C3=C(CC[C@]12C)[C@@]1(C)CC[C@H](O)C(C)(C)[C@@H]1CC3 [Lanosterol]
[2]; lanosterol 10 μg/mL, CYP51 enzyme lysate
  production ratio of demethylated metabolite FF-MAS: increased significantly

## COc1c(O)ccc2cc3[n+](cc12)CCc1cc2c(cc1-3)OCO2 [M1, Thalifendine]
[4]; [9]
  level in plasma (below the lower limit of quantitation): < 1 ng/mL

## COc1ccc2cc3[n+](cc2c1O)CCc1cc2c(cc1-3)OCO2 [M2, Berberrubine]
[4]; [9]
  level in plasma (below the lower limit of quantitation): < 1 ng/mL

## C[C@@H](c1ncncc1F)[C@](O)(Cn1cncn1)c1ccc(F)cc1F [voriconazole]
[1]; four strains, BBR 50 mg/mL + voriconazole 3.5 μg/mL, 72 h
  CYP51 activity after the addition of voriconazole: reduced
[6]
  level of M2 produced by each strain after the addition of voriconazole: below the lower limit of quantitation
[6]; vs BBR group
  level of M1 produced by each strain after the addition of voriconazole: significantly reduced
[7]
  percentage of residual BBR after the addition of voriconazole: significantly increased
  production of M1 after the addition of voriconazole: significantly decreased
  production of M2 after the addition of voriconazole: significantly decreased
[8]; 30 min
  decrease of production of M1 after adding voriconazole: 21%
  decrease of production of M2 after adding voriconazole: 28%
[8]; 60 min
  decrease of production of M1 after adding voriconazole: 25%
  decrease of production of M2 after adding voriconazole: 26%
[8]; 120 min
  decrease of production of M1 after adding voriconazole: 20%
  decrease of production of M2 after adding voriconazole: 30%
[5]; oral BBR 200 mg/kg + voriconazole 30 mg/kg vs BBR 200 mg/kg (Fig. S3)
  abundances of Parabacteroides, Tyzzerella 3, Rikenellaceae RC9 gut group, Roseburia, Tyzzerella, Ruminococcus 1 and Porphyromonadaceae after the addition of voriconazole: did not change significantly
